Laboratory results from ChEMBL document CHEMBL1129263, “Structure-activity relationships of (E)-3-(1,4-benzoquinonyl)-2-[(3-pyridyl)-alkyl]-2-propenoic acid derivatives that inhibit both 5-lipoxygenase and thromboxane A2 synthetase” (J Med Chem, 1996).

Columns and labels:
Rattus norvegicus [1] = organism: Rattus norvegicus; experiment: In vitro inhibition of Leukotriene B4 (LTB4) production in glycogen-induced peritoneal cells of rat; format: functional, cell-based
How it was run: (§1)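 Glycogen-elicited rat peritoneal leukocytes in Ca²⁺/Mg²⁺-free HBSS (5 × 10⁶ cells/mL; 5 × 10⁵ cells per aliquot). Cells were preincubated 5 min at 37 °C with compound or vehicle (0.1% DMSO/0.1% BSA), then stimulated with A23187 (4 µM, 10 min, 37 °C). The reaction was stopped with BW755C (100 µM). Supernatant LTB₄, TXB₂ and PGE₂ were measured by RIA. Points were run in duplicate; IC₅₀ by probit.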

Rattus norvegicus [2] = organism: Rattus norvegicus; experiment: Compound was evaluated in Vitro in glycogen induced peritoneal cells of rats(GPEC) for the inhibition of Prostaglandin E2 (PGE2) production at 0.1-10 uM; format: functional, cell-based; how it was run: as §1
Rattus norvegicus [3] = organism: Rattus norvegicus; experiment: In vitro inhibition of Thromboxane B2 (TXB2) production in glycogen-induced peritoneal cells of rat; format: functional, cell-based; how it was run: as §1
Rattus norvegicus [4] = organism: Rattus norvegicus; experiment: Compound was evaluated in Vitro in glycogen induced peritoneal cells of rats(GPEC) for the inhibition of Prostaglandin E2 (PGE2) production at 0.1-1 uM; format: functional, cell-based; how it was run: as §1
Homo sapiens [5] = organism: Homo sapiens; experiment: In vitro inhibition of LTB4 production in human whole blood; format: functional
How it was run: (§2)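 Fresh heparinized (10 U/mL) human volunteer blood, 0.4 mL aliquots. Blood was preincubated 5 min at 37 °C with compound or vehicle (0.1% DMSO/0.1% BSA), then challenged with A23187 (40 µM, 20 min, 37 °C). Plasma LTB₄ and TXB₂ were measured by RIA. Duplicate points; IC₅₀ by probit.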

Homo sapiens [6] = organism: Homo sapiens; experiment: In vitro inhibition of LTB4 production in human neutrophils; format: functional
How it was run: (§3)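 Human blood neutrophils were isolated by dextran sedimentation and Percoll gradient and held in Ca²⁺/Mg²⁺-free HBSS (1 × 10⁶ cells/mL). Cells were preincubated 5 min at 37 °C with compound or vehicle (0.1% DMSO/0.1% BSA), then stimulated with A23187 (4 µM, 10 min). Supernatant LTB₄ was measured by RIA. Duplicate points; IC₅₀ by probit.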

Rattus norvegicus [7] = organism: Rattus norvegicus; experiment: Compound was evaluated in Vitro in glycogen induced peritoneal cells of rats(GPEC) for the inhibition of Leukotriene B4 (LTB4) production; format: functional, cell-based; how it was run: as §1
[8] = in vitro activities of TXB2 in human platelets; format: functional
How it was run: (§4)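 Washed human platelets in Tris-HCl-saline, pH 7.4, with 10 µM indomethacin (3 × 10⁸ cells/mL). Platelets were preincubated 5 min at 25 °C with compound or vehicle, then given PGH₂ (1 µg/mL, 3 min, 25 °C). The reaction was stopped with citrate/ethanol. Supernatant TXB₂ was measured by RIA. Duplicate points; IC₅₀ by probit.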

[9] = in vitro activities of TXB2 in human whole blood; format: functional, tissue-based; how it was run: as §2
Rattus norvegicus [10] = organism: Rattus norvegicus; experiment: Compound was evaluated in Vitro in glycogen induced peritoneal cells of rats(GPEC) for the inhibition of Prostaglandin E2 (PGE2) production at 0.1-100 uM; format: functional, cell-based; how it was run: as §1
Homo sapiens [11] = organism: Homo sapiens; experiment: Inhibitory activity of the compound against leukotriene (LT) B4 production in human neutrophils; format: functional; how it was run: as §3
Homo sapiens [12] = organism: Homo sapiens; experiment: Inhibitory activity of the compound against Thromboxane TXB2 production in human blood platelets; format: functional; how it was run: as §4
Homo sapiens [13] = organism: Homo sapiens; experiment: Inhibitory activity of the compound against Thromboxane TXB2 production in human whole blood; format: functional; how it was run: as §2
Homo sapiens [14] = organism: Homo sapiens; experiment: Inhibitory activity of the compound against leukotriene (LT) B4 production in human whole blood; format: functional; how it was run: as §2

Compound | IC50 (Rattus norvegicus [1]) | IC50 (Rattus norvegicus [2]) | IC50 (Rattus norvegicus [3]) | also measured
CC1=C(/C=C(\CCCCCc2cccnc2)C(=O)O)C(=O)C(OCC2CCCCC2)=C(C)C1=O | 270 nM | > 100 µM | < 100 nM | –
COC1=C(C)C(=O)C(/C=C(\CCCc2cccnc2)C(=O)O)=C(C)C1=O | 3200 nM | 100 µM | 480 nM | –
CCOC1=C(C)C(=O)C(/C=C(\CCCCCc2cccnc2)C(=O)O)=C(C)C1=O | 4400 nM | – | 320 nM | IC50 (Rattus norvegicus [4]): 100 µM
COC1=C(C)C(=O)C(/C=C(\CCCCCc2cccnc2)C(=O)O)=C(C)C1=O | 820 nM | – | 70 nM | IC50 (Homo sapiens [5]): 5.8 µM; IC50 (Homo sapiens [6]): 900 nM; IC50 (Rattus norvegicus [7]): 0.82 mM; IC50 [8]: 390 nM; IC50 [9]: 3.2 µM
CCOC1=C(C)C(=O)C(C)=C(/C=C(\CCCCCc2cccnc2)C(=O)O)C1=O | 840 nM | – | 120 nM | IC50 (Rattus norvegicus [10]): 100 µM
COC1=C(C)C(=O)C(/C=C(\CCCCc2cccnc2)C(=O)O)=C(C)C1=O | 1400 nM | > 100 µM | 90 nM | –
COC1=C(OC)C(=O)C(/C=C(\CCCCCc2cccnc2)C(=O)O)=C(C)C1=O | 11700 nM | > 100 µM | 410 nM | –
COC1=C(C)C(=O)C(C)=C(/C=C(\CCCCCc2cccnc2)C(=O)O)C1=O | 540 nM | – | 180 nM | IC50 (Rattus norvegicus [10]): > 100 µM
CCCCCCCOC1=C(C)C(=O)C(/C=C(\CCCCCc2cccnc2)C(=O)O)=C(C)C1=O | 3200 nM | – | 160 nM | IC50 (Rattus norvegicus [4]): > 100 µM
CCCCOC1=C(C)C(=O)C(C)=C(/C=C(\CCCCCc2cccnc2)C(=O)O)C1=O | 1000 nM | – | < 100 nM | IC50 (Rattus norvegicus [4]): 100 µM
COc1c(C)c(O)c(/C=C(\CCCCCc2cccnc2)C(=O)O)c(C)c1O | 4900 nM | – | 400 nM | IC50 (Homo sapiens [5]): > 100 µM; IC50 (Homo sapiens [6]): 1900 nM; IC50 (Rattus norvegicus [7]): 4.9 mM; IC50 [8]: 1900 nM; IC50 [9]: 3 µM
COc1c(C)c(O)c(C)c(/C=C(\CCCCCc2cccnc2)C(=O)O)c1O | > 3000 nM | > 100 µM | 1500 nM | –
COc1c(O)c(C)c(C)c(O)c1/C=C(\CCCCCc1cccnc1)C(=O)O | 2100 nM | > 100 µM | 140 nM | –
O=C(O)/C=C/c1ccc(Cn2ccnc2)cc1 [OZAGREL] | – | – | – | IC50 (Homo sapiens [11]): > 100 µM; IC50 (Homo sapiens [12]): 1900 nM; IC50 (Homo sapiens [13]): < 0.1 µM; IC50 (Homo sapiens [14]): > 100000 nM
CC(c1cc2ccccc2s1)N(O)C(N)=O (centres undefined) [ZILEUTON] | – | – | – | IC50 (Homo sapiens [13]): > 100 µM; IC50 (Homo sapiens [14]): 1300 nM

Second part, led by results:

IC50 (Rattus norvegicus [1]) | IC50 (Rattus norvegicus [2]) | IC50 (Rattus norvegicus [3]) | Compound | also measured
270 nM | – | < 100 nM | CCCCCCCOC1=C(C)C(=O)C(C)=C(/C=C(\CCCCCc2cccnc2)C(=O)O)C1=O | –
750 nM | – | 500 nM | COC1=C(/C=C(\CCCCCc2cccnc2)C(=O)O)C(=O)C(C)=CC1=O | –
220 nM | – | 420 nM | COC1=C(/C=C(\CCCCCCc2cccnc2)C(=O)O)C(=O)C(C)=C(C)C1=O | –
170 nM | – | 110 nM | COC1=C(/C=C(\CCCCCc2cccnc2)C(=O)O)C(=O)C(C)=C(C)C1=O | –
1800 nM | – | 890 nM | CCCCOC1=C(C)C(=O)C(C)=C(/C=C(\CCCc2cccnc2)C(=O)O)C1=O | –
180 nM | – | < 100 nM | COC1=C(C)C(=O)C(C)=C(/C=C(\CCCCCCc2cccnc2)C(=O)O)C1=O | IC50 (Rattus norvegicus [4]): 100 µM
590 nM | 100 µM | 120 nM | COC1=C(C)C(=O)C(/C=C(\CCCCCCc2cccnc2)C(=O)O)=C(C)C1=O | –
